Source: PubChem
Many of the other results were omitted from the sample, so hits are more common in it than they were.
T cruzi repl: blocks replication of Trypanosoma cruzi; inhibition, % (no concentration beside the values); AID 1885; T. cruzi beta-gal in NIH3T3, luminescence, 90 h; 300,000 compounds, 1.4% hits;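 active means mean inhibition across valid replicates above about 55%, limit read from the data; inconclusive means mean below that limit but half or more replicates reach it; inactive means mean below it, under half of replicates reach it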;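 further: signal also drops with host cell toxicity which is not excluded here; 0% = plate median of DMSO wells and 100% = zero luminescence signal; higher percent means less beta-gal luminescence so fewer parasites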
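assay system = mouse NIH/3T3 fibroblasts infected with β-gal-expressing T. cruzi Tulahuen C4 | input = 5,000 NIH/3T3 host cells per well | buffer or medium = DMEM plus 2% FBS | timing = 3 h host attachment, then at least 90 h co-culture | measured by = GalScreen luminescence, 60 min | evaluation = luminescence reflecting intracellular parasite burden, expressed as percent inhibition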
Lmaj promast: inhibitors of Leishmania major promastigote growth; Leishmania major promastigotes, resazurin fluorescence viability; inhibition, % at 10 µM; 200,000 compounds, 9% hits; in the data active means inhibition above about 50%;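 further: promastigotes grown with compound for 44 hours at 28 °C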
Hep lipid drop: hepatic lipid droplet formation modulation. AID 1656. inhibition, % at 6.5 µM. 240,000 compounds, 0.4% hits. AML12 mouse hepatocytes, oleate lipid droplets, BODIPY imaging;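 active means lipid droplet intensity inhibited by at least 50%, with more than 500 cells counted; inconclusive means wells with under 300 cells, treated as cytotoxic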
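Assay system: AML12 mouse liver cells | Compound: 6.5 µM single-point dosing | Schedule: Overnight exposure | Technique: Fluorescence imaging, 20x objective, two fields per well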
MPTP inh: inhibitors of mitochondrial permeability transition pore; isolated mouse mitochondria, Ca2+ swelling absorbance, 30 min; inhibition, % at 10 µM; 360,000 compounds, 1.4% hits; AID 602449;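 active means inhibition of 50% or more, scaled per plate between neutral and stimulator controls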;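 further: 0% = DMSO wells given calcium and 100% = 1 mM EGTA wells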
DTT redox prof: compounds producing H2O2 with reducing agent – biochemical, NIH compound library profiling, artefact control for MLSCN library redox annotation, primary screen. DTT-dependent redox cycling H2O2, phenol red/HRP absorbance; 100% = 100 µM peroxide control, 0% = buffer. activation, % at 10 µM. 200,000 compounds, 0.03% hits. AID 878;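 active means activation of at least 50% relative to the plate's high and low controls in the primary single-dose screen; inactive means activation below 50%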;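 further: compound incubated with DTT at 0.8 mM final as the reducing agent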
The depositor's hits bear a star; ? = inconclusive; nt = no result given.

SMILES	T cruzi repl	Lmaj promast	Hep lipid drop	MPTP inh	DTT redox prof
Cn1ccc(=S)c2ccccc21	-3	88*	11	-2	0
Cc1ccc(C(=O)NCC(=O)Nc2ccncc2)s1	4	nt	4	0	nt
CC(C)(C)OC(=O)N1CCC(CNC(=O)c2ccc(F)cc2)CC1	-4	nt	2	1	nt
O=C(CC1CCCC1)Nc1cc(S(=O)(=O)N2CCOCC2)ccc1O	nt	nt	nt	-4	nt
O=C1NC2=C(C(=O)OC2)C(c2ccc(OC(F)(F)F)cc2)N1 (stereo unspecified)	-3	nt	-4	1	nt
O=C(C1CCN(S(=O)(=O)c2cccc3cccnc23)CC1)N1CCN(c2ccccn2)CC1	-6	-2	nt	0	0
O=C(CN1CCN(c2ccccn2)CC1)N1c2ccccc2Sc2ccc(C(F)(F)F)cc21	21	68*	nt	-2	1
CC(NC(=O)CNC(=O)C(Cc1ccccc1)NC(=O)OCc1ccccc1)C(N)=O (stereo unspecified)	11	2	-17	-1	0
Cc1ccc(C)c(S(=O)(=O)N2CCN(Cc3ccc(O)c4ncccc34)CC2)c1	-5	100*	-8	-1	-4
Oc1cccc(/C=N/Nc2ncnc3c2ncn3Cc2ccccc2)c1	-11	66*	4	0	0
COc1cc(C(=O)O/N=C2\C=CC(=O)C=C2C)cc(OC)c1OC	-18	97*	23	2	0
CC(=O)Nc1sc2c(c1-c1nc3ccccc3s1)CCN(C(C)C)C2	nt	100*	-35	22	0
O=C(CCn1nc(-c2ccc(Cl)cc2)c2ccccc2c1=O)Nc1cccnc1	2	62*	20	1	0
CC1CCN(S(=O)(=O)c2ccc([N+](=O)[O-])cc2)CC1	-2	nt	7	2	nt
c1ccc(CN2CCN(c3nc(NCc4ccco4)c4ccccc4n3)CC2)cc1	36	100*	-29	6	-1
OCCNc1nc(-c2cccnc2)nc2ccccc12	-27	10	nt	0	2
CCOC(=O)C(=Cc1ccc(-n2cncn2)cc1)C(=O)OCC	-5	77*	-6	0	-2
CCn1nnnc1-c1ccc(OC)c(S(=O)(=O)Nc2ccc(C)c(C)c2)c1	-11	99*	nt	-6	0
Cc1nc(C)c(C(=O)Nc2ccc(Oc3ccccc3)cc2)o1	-8	76*	-1	16	0
CN(C)CCNC(=O)/C(=C/c1ccc(-c2ccc(Cl)cc2)o1)NC(=O)c1ccccc1	26	100*	-4	0	0
N#Cc1ncc(-c2ccc3c(c2)OCCOCCOCCOCCOCCO3)nc1C#N	5	96*	-14	0	0
CC(C)Cc1nc(N2CCN(C(=O)c3ccco3)CC2)c(C#N)c2c1CCC2	28	51*	-7	-2	2
CCc1ccccc1NC(=O)c1ccccc1Sc1ccc([N+](=O)[O-])cc1Cl	52	97*	-8	18	0
O=C(NNC(=S)NC(=O)c1ccco1)c1ccc(NC(=O)c2ccccc2)cc1	-28	96*	7	-2	0
COCCNC(=O)CSc1nnc(NC(=O)C2CC(=O)N(c3ccccc3OC)C2)s1 (stereo unspecified)	0	nt	2	0	nt
SMILES	T cruzi repl	Lmaj promast	Hep lipid drop	MPTP inh	DTT redox prof
Cc1ccc(-n2sc3ccccc3c2=O)cc1	74*	43	-2	0	0
COc1ccccc1Nc1nc(N)nc(CSC(=S)N2CCC(C)CC2)n1	37	1	22	1	0
CCOC(=O)c1cc2c(=O)n3cccc(C)c3nc2n(Cc2ccco2)c1=NC(=O)c1cccnc1	nt	86*	2	0	0
COc1ccccc1/C=C/[C@@H]1C[C@H]2CN(Cc3cccc(Cl)c3)C(=O)[C@]23CCCN13	42	4	-7	4	0
CCOC(=O)C1=C(C)NC(C)=C(C(=O)OCC)C1C	-2	-5	-22	1	0
Cc1ccc(S(=O)(=O)Nc2cc(C(C(=O)OC(C)C)C(=O)C(F)(F)F)c(O)c3ccccc23)c(C)c1 (stereo unspecified)	-9	92*	-12	7	0
COc1ccc(C(C)=O)cc1CSc1nc2ccccc2c(=O)n1-c1ccccc1	7	0	7	1	0
COc1ccc(CN2CCN(S(=O)(=O)c3ccccc3)CC2)cc1Br	7	75*	-9	3	0
COc1ccc(C(=O)/C=C/c2ccc(N(C)C)cc2)c(OC)c1	-1	nt	-8	2	nt
COc1cc2[nH]c3c(N4CCN(c5ccc(Cl)cc5)CC4)ncnc3c2cc1OC	39	19	nt	3	0
CCC(C)(C)n1nnnc1C(c1ccccc1)N1CCc2ccccc2C1 (stereo unspecified)	45	77*	-10	2	-1
Cc1ccc(C)c(NC(=O)CN(C)C(C)C(=O)N2CC(C)CC(C)C2)c1 (stereo unspecified)	nt	nt	nt	1	nt
Cc1cccc(COC[C@H](Cc2ccccc2)N2CCN(C(=O)c3ccc(Cl)c(Cl)c3)CCC2=O)c1	nt	nt	nt	-1	nt
CCC(CC)c1nnc(NC(=O)c2cc(-c3ccccc3)nc3ccccc23)s1	-18	-5	18	31	0
CC1(C)C(N(O)C(=O)Nc2ccc(Cl)cc2)N(c2ccc(Cl)cc2)C(=O)N1CC(=O)NN (stereo unspecified)	-6	100*	16	1	0
OC(COCc1cccs1)CN1CCN(c2cccc(C(F)(F)F)c2)CC1 (stereo unspecified)	8	84*	-17	0	0
CN(C)CCCNCCCCNC(=O)/C=N/O	1	-1	nt	-1	-1
Cc1onc(-c2ccccc2Cl)c1C(=O)N1CCCCC1	13	nt	-8	0	nt
COc1ccc(OC)c(N/C(C)=C/C(=O)c2ccccc2)c1	56*	39	1	1	0
N#CCCN1CCN(Cc2cc(-c3ccccc3)ccc2O)CC1	0	91*	nt	0	1
CC[C@@H]1Cc2[nH][nH]c(=O)c2[C@H](c2ccc(Cl)cc2)O1	nt	nt	nt	-3	nt
CC(C)(C)OC(=O)N1CCC[C@H]1C(=O)N1CCC[C@H]1C(=O)NCc1ccncc1	nt	nt	nt	0	nt
CCOC(=O)COc1ccc(/C=C/[N+](=O)[O-])c(OCC(=O)OCC)c1	11	100*	nt	0	-5
O=S(=O)(c1ccc(Cl)cc1)N1CCN(Cc2c[nH]c3ccccc23)CC1	-6	52*	-8	-3	0
O=C(Nc1ccc(Cl)cc1)c1ccc(OCC2CCCO2)cc1 (stereo unspecified)	4	-3	4	0	-1
NNC(=O)c1cc(-c2cccs2)nc2ccccc12	-26	nt	14	-1	nt
CC(Sc1ncnc2ccccc12)C(=O)Nc1ccc2c(c1)OCO2 (stereo unspecified)	1	80*	nt	1	-3
CCOC(=O)C(C)(C)N(Cc1ccccc1C)S(=O)(=O)c1ccc(Cl)c([N+](=O)[O-])c1	15	100*	nt	2	0
